Assay results taken from ChEMBL document CHEMBL4373647, “Design, synthesis, and antimicrobial evaluation of 1,4-dihydroindeno[1,2-c]pyrazole tethered carbohydrazide hybrids: exploring their in silico ADMET, ergosterol inhibition and ROS inducing potential” (Medchemcomm, 2019).
In brackets after ≈: the same amount, converted by molar mass.

Legend:
Staphylococcus aureus [1] = experiment: Ratio of MBC to MIC against Staphylococcus aureus MTCC 96; assay type: functional
Micrococcus luteus [2] = experiment: Ratio of MBC to MIC against Micrococcus luteus MTCC 2470; assay type: functional
Staphylococcus aureus [3] = experiment: Antibacterial activity against Staphylococcus aureus MTCC 96 assessed as inhibition of bacterial growth incubated for 24 hrs by agar well diffusion method; assay type: functional; conditions: MTCC 96, 24 h
In short: (§1)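 Strains from MTCC; inoculum at 0.5 McFarland spread on Mueller-Hinton agar; 6 mm wells loaded with compound over 125–0.97 µg/mL; ciprofloxacin positive control (same range), DMSO negative control. Plates held 24 h at 37 °C; MIC taken as lowest concentration giving a clear inhibition zone. Triplicate runs, mean MIC reported.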

Staphylococcus aureus [4] = experiment: Antibacterial activity against Staphylococcus aureus MLS-16 MTCC 2940 assessed as inhibition of bacterial growth incubated for 24 hrs by agar well diffusion method; assay type: functional; conditions: MLS-16 MTCC 2940, 24 h; in short: as §1
Bacillus subtilis [5] = experiment: Antibacterial activity against Bacillus subtilis MTCC 121 assessed as inhibition of bacterial growth incubated for 24 hrs by agar well diffusion method; assay type: functional; conditions: MTCC 121, 24 h; in short: as §1
Escherichia coli [6] = experiment: Antibacterial activity against Escherichia coli MTCC 739 assessed as inhibition of bacterial growth incubated for 24 hrs by agar well diffusion method; assay type: functional; conditions: MTCC 739, 24 h; in short: as §1
Pseudomonas aeruginosa [7] = experiment: Antibacterial activity against Pseudomonas aeruginosa MTCC 2453 assessed as inhibition of bacterial growth incubated for 24 hrs by agar well diffusion method; assay type: functional; conditions: MTCC 2453, 24 h; in short: as §1
Candida albicans [8] = experiment: Antifungal activity against Candida albicans MTCC 3017 assessed as inhibition of fungal growth incubated for 24 hrs by agar well diffusion method; assay type: functional; conditions: MTCC 3017, 24 h
In short: (§2)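 Candida strains from MTCC, pre-cultured and spread on Mueller Hinton agar. Wells received compound dissolved in 10% DMSO, 125–0.97 µg/mL; miconazole standard over the same range, DMSO negative control. After 24 h at 37 °C, MIC was read as the lowest concentration giving an inhibition zone. Duplicate experiments, means given.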

Candida albicans [9] = experiment: Antifungal activity against Candida albicans MTCC 1637 assessed as inhibition of fungal growth incubated for 24 hrs by agar well diffusion method; assay type: functional; conditions: MTCC 1637, 24 h; in short: as §2
Candida albicans [10] = experiment: Antifungal activity against Candida albicans MTCC 4748 assessed as inhibition of fungal growth incubated for 24 hrs by agar well diffusion method; assay type: functional; conditions: MTCC 4748, 24 h; in short: as §2
Candida albicans [11] = experiment: Antifungal activity against Candida albicans MTCC 7315 assessed as inhibition of fungal growth incubated for 24 hrs by agar well diffusion method; assay type: functional; conditions: MTCC 7315, 24 h; in short: as §2
Candida parapsilosis [12] = experiment: Antifungal activity against Candida parapsilosis MTCC 1744 assessed as inhibition of fungal growth incubated for 24 hrs by agar well diffusion method; assay type: functional; conditions: Lodderomyces parapsilosis, MTCC 1744, 24 h; in short: as §2
Nakaseomyces glabratus [13] = experiment: Antifungal activity against Candida glabrata MTCC 3019 assessed as inhibition of fungal growth incubated for 24 hrs by agar well diffusion method; assay type: functional; conditions: MTCC 3019, 24 h; in short: as §2
Pichia sporocuriosa [14] = experiment: Antifungal activity against Issatchenkia hanoiensis MTCC 4755 assessed as inhibition of fungal growth incubated for 24 hrs by agar well diffusion method; assay type: functional; conditions: MTCC 4755, 24 h; in short: as §2
Micrococcus luteus [15] = experiment: Bactericidal activity against Micrococcus luteus MTCC 2470 assessed as bacterial killing incubated for 24 hrs; assay type: functional; conditions: MTCC 2470, 24 h
In short: (§3)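 Broth tube assay: compound at 0–125 µg/mL in Mueller Hinton broth, overnight culture added to 0.5 McFarland (1.5 × 10^8 cfu/mL), held 24 h at 37 °C. 10 µL from each tube plated on Mueller Hinton agar. MBC is the lowest concentration that kills the strain. Duplicates, means reported.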

Staphylococcus aureus [16] = experiment: Bactericidal activity against Staphylococcus aureus MTCC 96 assessed as bacterial killing incubated for 24 hrs; assay type: functional; conditions: MTCC 96, 24 h; in short: as §3
Escherichia coli [17] = experiment: Bactericidal activity against Escherichia coli MTCC 739 assessed as bacterial killing incubated for 24 hrs; assay type: functional; conditions: MTCC 739, 24 h; in short: as §3
Pseudomonas aeruginosa [18] = experiment: Bactericidal activity against Pseudomonas aeruginosa MTCC 2453 assessed as bacterial killing incubated for 24 hrs; assay type: functional; conditions: MTCC 2453, 24 h; in short: as §3
MRC5 = experiment: Cytotoxicity against human MRC5 cells incubated for 48 hrs by MTT assay; assay type: cell-based; conditions: MRC5, 48 h
In short: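 Normal human lung MRC5 cells grown 24 h in 96-well plates, then exposed to a range of compound concentrations for 48 h. MTT (250 µg/mL) added for 2 h, medium replaced by DMSO, absorbance read at 570 nm. Miconazole positive control, DMSO negative control. Triplicates, mean ± S.D.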

Pichia kudriavzevii [19] = experiment: Fungicidal activity against Candida krusei MTCC 3020 assessed as fungal killing incubated for 24 hrs; assay type: functional; conditions: MTCC 3020, 24 h
In short: (§4)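 Compound at 125–0.97 µg/mL in Mueller Hinton broth in microcentrifuge tubes, each Candida strain added, held 24 h at 37 °C. 10 µL of the treated suspension plated on Mueller Hinton agar and incubated a further 24 h at 37 °C. MFC is the lowest concentration that kills the strain. Duplicates, means reported.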

Candida albicans [20] = experiment: Fungicidal activity against Candida albicans MTCC 227 assessed as fungal killing incubated for 24 hrs; assay type: functional; conditions: MTCC 227, 24 h; in short: as §4
Candida albicans [21] = experiment: Fungicidal activity against Candida albicans MTCC 4748 assessed as fungal killing incubated for 24 hrs; assay type: functional; conditions: MTCC 4748, 24 h; in short: as §4
Candida parapsilosis [22] = experiment: Fungicidal activity against Candida parapsilosis MTCC 1744 assessed as fungal killing incubated for 24 hrs; assay type: functional; conditions: Lodderomyces parapsilosis, MTCC 1744, 24 h; in short: as §4
Nakaseomyces glabratus [23] = experiment: Fungicidal activity against Candida glabrata MTCC 3019 assessed as fungal killing incubated for 24 hrs; assay type: functional; conditions: MTCC 3019, 24 h; in short: as §4
Pichia sporocuriosa [24] = experiment: Fungicidal activity against Issatchenkia hanoiensis MTCC 4755 assessed as fungal killing incubated for 24 hrs; assay type: functional; conditions: MTCC 4755, 24 h; in short: as §4
Staphylococcus aureus [25] = experiment: Ratio of MBC to MIC against Staphylococcus aureus MLS-16 MTCC 2940; assay type: functional
Bacillus subtilis [26] = experiment: Ratio of MBC to MIC against Bacillus subtilis MTCC 121; assay type: functional
Candida albicans [27] = experiment: Ratio of MFC to MIC against Candida albicans MTCC 1637; assay type: functional
Candida albicans [28] = experiment: Ratio of MFC to MIC against Candida albicans MTCC 4748; assay type: functional
In short: (§5)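 MIC by agar well diffusion: Candida lawns on Mueller-Hinton agar, wells loaded with compound in 10% DMSO (125–0.97 µg/mL), 24 h at 37 °C, lowest concentration giving an inhibition zone. MFC: compound in Mueller-Hinton broth (125–0.97 µg/mL) with yeast, 24 h at 37 °C, 10 µL plated on agar, lowest killing concentration after 24 h. Ratio is MFC/MIC.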

Candida albicans [29] = experiment: Ratio of MFC to MIC against Candida albicans MTCC 7315; assay type: functional; in short: as §5
Candida parapsilosis [30] = experiment: Ratio of MFC to MIC against Candida parapsilosis MTCC 1744; assay type: functional; in short: as §5
Nakaseomyces glabratus [31] = experiment: Ratio of MFC to MIC against Candida glabrata MTCC 3019; assay type: functional; in short: as §5
Pichia kudriavzevii [32] = experiment: Ratio of MFC to MIC against Candida krusei MTCC 3020; assay type: functional; in short: as §5
Pichia sporocuriosa [33] = experiment: Ratio of MFC to MIC against Issatchenkia hanoiensis MTCC 4755; assay type: functional; in short: as §5
Escherichia coli [34] = experiment: Ratio of MBC to MIC for Escherichia coli MTCC 739; assay type: functional
Pseudomonas aeruginosa [35] = experiment: Ratio of MBC to MIC for Pseudomonas aeruginosa MTCC 2453; assay type: functional
Raoultella planticola = experiment: Ratio of MBC to MIC for Klebsiella planticola MTCC 530; assay type: functional

MIC (Staphylococcus aureus [3]) [µg/mL]	MIC (Staphylococcus aureus [4]) [µg/mL]	MIC (Bacillus subtilis [5]) [µg/mL]	MIC (Escherichia coli [6]) [µg/mL]	MIC (Pseudomonas aeruginosa [7]) [µg/mL]	MIC (Candida albicans [8]) [µg/mL]	MIC (Candida albicans [9]) [µg/mL]	MIC (Candida albicans [10]) [µg/mL]	MIC (Candida albicans [11]) [µg/mL]	MIC (Candida parapsilosis [12]) [µg/mL]	MIC (Nakaseomyces glabratus [13]) [µg/mL]	MIC (Pichia sporocuriosa [14]) [µg/mL]	SMILES	Ratio (Staphylococcus aureus [1])	Ratio (Micrococcus luteus [2])	MBC (Micrococcus luteus [15]) [µg/mL]	MBC (Staphylococcus aureus [16]) [µg/mL]	MBC (Escherichia coli [17]) [µg/mL]	MBC (Pseudomonas aeruginosa [18]) [µg/mL]	IC50 (MRC5) [µg/mL]	MFC (Pichia kudriavzevii [19]) [µg/mL]	other results
3.9 (≈ 11.6 µM)	3.9 (≈ 11.6 µM)	7.8 (≈ 23.2 µM)	3.9 (≈ 11.6 µM)	7.8 (≈ 23.2 µM)	7.8 (≈ 23.2 µM)	15.6 (≈ 46.4 µM)	15.6 (≈ 46.4 µM)	15.6 (≈ 46.4 µM)	15.6 (≈ 46.4 µM)	15.6 (≈ 46.4 µM)	31.2 (≈ 92.8 µM)	O=C(N/N=C/c1ccc(O)cc1)c1n[nH]c2c1Cc1cc(F)ccc1-2	2	2	15.6 (≈ 46.4 µM)	7.8 (≈ 23.2 µM)	7.8 (≈ 23.2 µM)	15.6 (≈ 46.4 µM)	28.9 (≈ 85.9 µM)	31.2 (≈ 92.8 µM)	MFC (Candida albicans [20]): 15.6 µg/mL (≈ 46.4 µM); MFC (Candida albicans [21]): 31.2 µg/mL (≈ 92.8 µM); MFC (Candida parapsilosis [22]): 31.2 µg/mL (≈ 92.8 µM); MFC (Nakaseomyces glabratus [23]): 31.2 µg/mL (≈ 92.8 µM); MFC (Pichia sporocuriosa [24]): 62.4 µg/mL (≈ 186 µM); Ratio (Staphylococcus aureus [25]): 2; Ratio (Bacillus subtilis [26]): 2; Ratio (Candida albicans [27]): 2; Ratio (Candida albicans [28]): 2; Ratio (Candida albicans [29]): 2; Ratio (Candida parapsilosis [30]): 2; Ratio (Nakaseomyces glabratus [31]): 2; Ratio (Pichia kudriavzevii [32]): 2; Ratio (Pichia sporocuriosa [33]): 2; Ratio (Escherichia coli [34]): 2; Ratio (Pseudomonas aeruginosa [35]): 2; Ratio (Raoultella planticola): 2
3.9 (≈ 12.3 µM)	3.9 (≈ 12.3 µM)	7.8 (≈ 24.5 µM)	3.9 (≈ 12.3 µM)	7.8 (≈ 24.5 µM)	7.8 (≈ 24.5 µM)	15.6 (≈ 49 µM)	> 31.2	15.6 (≈ 49 µM)	15.6 (≈ 49 µM)	> 31.2	31.2 (≈ 98 µM)	O=C(N/N=C/c1ccc(O)cc1)c1n[nH]c2c1Cc1ccccc1-2	2	2	15.6 (≈ 49 µM)	7.8 (≈ 24.5 µM)	7.8 (≈ 24.5 µM)	15.6 (≈ 49 µM)	35.6 (≈ 112 µM)	31.2 (≈ 98 µM)	MFC (Candida albicans [20]): 15.6 µg/mL (≈ 49 µM); MFC (Candida albicans [21]): > 62.5 µg/mL; MFC (Candida parapsilosis [22]): 31.2 µg/mL (≈ 98 µM); MFC (Nakaseomyces glabratus [23]): > 62.5 µg/mL; MFC (Pichia sporocuriosa [24]): 62.4 µg/mL (≈ 196 µM); Ratio (Staphylococcus aureus [25]): 2; Ratio (Bacillus subtilis [26]): 2; Ratio (Candida albicans [27]): 2; Ratio (Candida albicans [28]): 2; Ratio (Candida albicans [29]): 2; Ratio (Candida parapsilosis [30]): 2; Ratio (Nakaseomyces glabratus [31]): 2; Ratio (Pichia kudriavzevii [32]): 2; Ratio (Pichia sporocuriosa [33]): 2; Ratio (Escherichia coli [34]): 2; Ratio (Pseudomonas aeruginosa [35]): 2; Ratio (Raoultella planticola): 2
